Assay results: ChEMBL document CHEMBL1629612, “Characterization and sequence analysis of extended-spectrum-{beta}-lactamase-encoding genes from Escherichia coli, Klebsiella pneumoniae, and Proteus mirabilis isolates collected during tigecycline phase 3 clinical trials” (2009)
Values after ≈ are worked out from the molar mass of the structure shown.

Legend:
Format in all cases: functional
Escherichia coli [1] = assay: Antimicrobial activity against Escherichia coli expressing beta-lactamase AmpC and extended-spectrum beta-lactamase by Etest
Method in brief: (§1)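 Clinical isolates from tigecycline phase 3 trials were received as frozen primary cultures. Serial isolates from one patient were riboprinted, and only the first of identical strains was kept. β-Lactamase genes were assigned by PCR. ESBL confirmation used Etest ESBL strips carrying ceftazidime or cefotaxime, alone and combined with clavulanic acid, following the strip maker's instructions.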

Escherichia coli [2] = assay: Antimicrobial activity against Escherichia coli expressing beta-lactamase AmpC by Etest; method in brief: as §1
Klebsiella pneumoniae [3] = assay: Antimicrobial activity against Klebsiella pneumoniae expressing beta-lactamase CTX by Etest based on multiple determinants
Method in brief: (§2)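 Clinical isolates from tigecycline phase 3 trials were received as frozen primary cultures. Repeat isolates from one patient were riboprinted, and only the first of identical strains was kept. β-lactamase genes were assigned by PCR against control strains, plus isoelectric focusing. ESBL confirmation used Etest ESBL strips carrying ceftazidime or cefotaxime with clavulanic acid, read per the manufacturer's instructions.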

Escherichia coli [4] = assay: Antimicrobial activity against Escherichia coli expressing beta-lactamase CTX and SHV by Etest; method in brief: as §1
Escherichia coli [5] = assay: Antimicrobial activity against Escherichia coli expressing beta-lactamase CTX by Etest based on multiple determinants; method in brief: as §1
Escherichia coli [6] = assay: Antimicrobial activity against Escherichia coli extended-spectrum beta-lactamase producing isolate by Etest; method in brief: as §1
Klebsiella pneumoniae [7] = assay: Antimicrobial activity against Klebsiella pneumoniae extended-spectrum beta-lactamase producing isolate by Etest; method in brief: as §2
Proteus mirabilis [8] = assay: Antimicrobial activity against Proteus mirabilis extended-spectrum beta-lactamase producing isolate by Etest; method in brief: as §2
Escherichia coli [9] = assay: Antimicrobial activity against Escherichia coli expressing beta-lactamase CTX by Etest based on single determinant; method in brief: as §1
Klebsiella pneumoniae [10] = assay: Antimicrobial activity against Klebsiella pneumoniae expressing beta-lactamase SHV by Etest based on single determinant; method in brief: as §2
Klebsiella pneumoniae [11] = assay: Antimicrobial activity against Klebsiella pneumoniae expressing beta-lactamase SHV by Etest based on multiple determinants; method in brief: as §2
Klebsiella pneumoniae [12] = assay: Antimicrobial activity against Klebsiella pneumoniae expressing beta-lactamase CTX by Etest based on single determinant; method in brief: as §2
Klebsiella pneumoniae [13] = assay: Antimicrobial activity against Klebsiella pneumoniae expressing beta-lactamase SHV and CTX by Etest; method in brief: as §2
Klebsiella pneumoniae [14] = assay: Antimicrobial activity against Klebsiella pneumoniae expressing extended-spectrum beta-lactamase and beta-lactamase AmpC by Etest; method in brief: as §1
Klebsiella pneumoniae [15] = assay: Antimicrobial activity against Klebsiella pneumoniae expressing beta-lactamase DHA by Etest; method in brief: as §1
Proteus mirabilis [16] = assay: Antimicrobial activity against Proteus mirabilis expressing extended-spectrum beta-lactamase by Etest based on single determinant; method in brief: as §2
Proteus mirabilis [17] = assay: Antimicrobial activity against Proteus mirabilis expressing extended-spectrum beta-lactamase by Etest based on multiple determinants; method in brief: as §2
Proteus mirabilis [18] = assay: Antimicrobial activity against Proteus mirabilis expressing beta-lactamase AmpC by Etest; method in brief: as §2

C[C@@H](O)[C@H]1C(=O)N2C(C(=O)O)=C(SCCNC=N)C[C@H]12 [IMIPENEM ANHYDROUS]
MIC50 (Escherichia coli [1]): 0.25 µg/mL (≈ 0.835 µM) | MIC90 (Escherichia coli [1]): 0.5 µg/mL (≈ 1.67 µM) | MIC (Escherichia coli [2]): 0.12 µg/mL (≈ 0.401 µM) | MIC50 (Klebsiella pneumoniae [3]): 0.25 µg/mL (≈ 0.835 µM) | MIC90 (Klebsiella pneumoniae [3]): 0.5 µg/mL (≈ 1.67 µM) | MIC50 (Escherichia coli [4]): ≤ 0.12 µg/mL | MIC90 (Escherichia coli [4]): 0.25 µg/mL (≈ 0.835 µM) | MIC50 (Escherichia coli [5]): ≤ 0.12 µg/mL | MIC90 (Escherichia coli [5]): 0.25 µg/mL (≈ 0.835 µM) | MIC50 (Escherichia coli [6]): ≤ 0.12 µg/mL | MIC90 (Escherichia coli [6]): 0.25 µg/mL (≈ 0.835 µM) | MIC50 (Klebsiella pneumoniae [7]): 0.25 µg/mL (≈ 0.835 µM) | MIC90 (Klebsiella pneumoniae [7]): 1 µg/mL (≈ 3.34 µM) | MIC50 (Proteus mirabilis [8]): 2 µg/mL (≈ 6.68 µM) | MIC90 (Proteus mirabilis [8]): 4 µg/mL (≈ 13.4 µM) | MIC50 (Escherichia coli [9]): ≤ 0.12 µg/mL | MIC90 (Escherichia coli [9]): 0.25 µg/mL (≈ 0.835 µM) | MIC50 (Klebsiella pneumoniae [10]): 0.25 µg/mL (≈ 0.835 µM) | MIC90 (Klebsiella pneumoniae [10]): 1 µg/mL (≈ 3.34 µM) | MIC (Klebsiella pneumoniae [11]): 0.12 µg/mL (≈ 0.401 µM) | MIC50 (Klebsiella pneumoniae [12]): 0.25 µg/mL (≈ 0.835 µM) | MIC90 (Klebsiella pneumoniae [12]): 0.5 µg/mL (≈ 1.67 µM) | MIC50 (Klebsiella pneumoniae [13]): 0.25 µg/mL (≈ 0.835 µM) | MIC90 (Klebsiella pneumoniae [13]): 0.5 µg/mL (≈ 1.67 µM) | MIC (Klebsiella pneumoniae [14]): 0.06 µg/mL (≈ 0.2 µM) | MIC (Klebsiella pneumoniae [15]): 0.5 µg/mL (≈ 1.67 µM) | MIC (Proteus mirabilis [16]): 0.5 µg/mL (≈ 1.67 µM) | MIC (Proteus mirabilis [17]): 2 µg/mL (≈ 6.68 µM) | MIC (Proteus mirabilis [18]): 1 µg/mL (≈ 3.34 µM)

C[C@H]1COc2c(N3CCN(C)CC3)c(F)cc3c(=O)c(C(=O)O)cn1c23.C[C@H]1COc2c(N3CCN(C)CC3)c(F)cc3c(=O)c(C(=O)O)cn1c23.O [LEVOFLOXACIN]
MIC50 (Escherichia coli [1]): 16 µg/mL | MIC90 (Escherichia coli [1]): > 16 µg/mL | MIC50 (Klebsiella pneumoniae [3]): 4 µg/mL | MIC90 (Klebsiella pneumoniae [3]): 16 µg/mL | MIC50 (Escherichia coli [4]): 16 µg/mL | MIC90 (Escherichia coli [4]): > 16 µg/mL | MIC50 (Escherichia coli [5]): > 16 µg/mL | MIC90 (Escherichia coli [5]): > 16 µg/mL | MIC50 (Escherichia coli [6]): 16 µg/mL | MIC90 (Escherichia coli [6]): > 16 µg/mL | MIC50 (Klebsiella pneumoniae [7]): 2 µg/mL | MIC90 (Klebsiella pneumoniae [7]): > 16 µg/mL | MIC50 (Proteus mirabilis [8]): 8 µg/mL | MIC90 (Proteus mirabilis [8]): > 16 µg/mL | MIC50 (Escherichia coli [9]): 16 µg/mL | MIC90 (Escherichia coli [9]): > 16 µg/mL | MIC50 (Klebsiella pneumoniae [10]): 0.5 µg/mL | MIC90 (Klebsiella pneumoniae [10]): 16 µg/mL | MIC (Klebsiella pneumoniae [11]): 0.12 µg/mL | MIC50 (Klebsiella pneumoniae [12]): 4 µg/mL | MIC90 (Klebsiella pneumoniae [12]): > 16 µg/mL | MIC50 (Klebsiella pneumoniae [13]): 0.5 µg/mL | MIC90 (Klebsiella pneumoniae [13]): > 16 µg/mL | MIC (Klebsiella pneumoniae [14]): 2 µg/mL | MIC (Proteus mirabilis [16]): 0.12 µg/mL | MIC (Proteus mirabilis [17]): 2 µg/mL | MIC (Proteus mirabilis [18]): 4 µg/mL
